Sampled rows, rich in hits. Any-hit rate of the full collection: about 2.1%.
CRFBP-R2 agonist: agonists of human CRF-binding protein/CRF-R2 receptor complex; 350,000 tested, 0.46% active; HEK293 CRF-R2/CRF-BP, calcium dye fluorescence (FLIPR); percent of saturating CRF peptide response; activation, % at 13.2 µM; AID 588473;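 active means activation of at least 50%, plus an integration ratio under a set limit after plate pattern correction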;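 further: plate controls were neutral control wells without compound for no effect and CRF at EC100 for full effect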
zfTRPN1 agonist: activates the zebrafish TRPN1 channel. 220,000 tested, 0.18% active. HEK293 zebrafish TRPN1-YFP, Fluo-8 calcium fluorescence; 100% = response to 87 µM carbachol. activation, % at 3 µM. AID 1424;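 active means activation above its plate's cutoff, the mean activation of test wells on that plate plus 3 SD, cut at about 19% in these data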;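 further: 0% = DMSO alone and 100% = 87 µM carbachol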
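Material – zebrafish TRPN1-YFP in HEK293 cells · Doses – 3 µM single point · Schedule – dye 1 h 37 °C plus 30 min RT · Signal – Fluo-8 calcium fluorescence, excitation 470-495 nm, emission 515-575 nm · Read-out – % activation versus carbachol response · Control set – carbachol high, DMSO low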
TRPML3 agonist: agonists of human TRPML3 channel. AID 1448. 220,000 tested, 0.29% active. activation, % at 3 µM. HEK293 TRPML3-YFP, Fluo-8 calcium fluorescence; 100% = the carbachol control signal. Q8TDD5;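 active means activation above its plate's cutoff, the mean activation of the plate's test wells plus 3 SD, cut at about 12% in these data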;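 further: 0% = DMSO only wells and 100% = carbachol wells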
Target sequence (Q8TDD5 whole entry, looked up): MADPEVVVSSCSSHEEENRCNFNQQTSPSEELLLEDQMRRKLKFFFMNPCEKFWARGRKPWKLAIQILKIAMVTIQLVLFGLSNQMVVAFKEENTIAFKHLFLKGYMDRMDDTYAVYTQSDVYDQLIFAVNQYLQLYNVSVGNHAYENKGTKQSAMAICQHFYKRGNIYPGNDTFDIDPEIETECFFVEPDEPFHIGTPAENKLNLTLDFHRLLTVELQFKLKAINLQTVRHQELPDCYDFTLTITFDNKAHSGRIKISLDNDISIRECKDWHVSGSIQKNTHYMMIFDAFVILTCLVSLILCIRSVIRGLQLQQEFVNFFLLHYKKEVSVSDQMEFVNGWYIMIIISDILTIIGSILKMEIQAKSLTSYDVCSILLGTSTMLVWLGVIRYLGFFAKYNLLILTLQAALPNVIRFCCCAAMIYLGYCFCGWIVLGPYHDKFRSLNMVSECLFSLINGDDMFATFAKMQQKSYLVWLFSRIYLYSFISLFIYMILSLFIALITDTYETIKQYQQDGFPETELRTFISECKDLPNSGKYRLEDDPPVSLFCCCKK
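Test system: HEK293 cells stably carrying human TRPML3-YFP; Doses: single dose, 3 µM final nominal compound, 0.3% DMSO final; Schedule: dye loading 1 h 37 °C then 30 min ambient, 125 s read; Technique: Fluo-8 calcium fluorescence; Benchmarks: high control carbachol 87 µM, low control DMSO.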
IMP-1 inhibitor: inhibitors of Pseudomonas aeruginosa IMP-1 metallo-beta-lactamase; inhibition, % at 5.6 µM; purified IMP-1, nitrocefin hydrolysis, epi-absorbance fluorescence; 290,000 tested, 0.45% active;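 active means inhibition above the mean plus 3 SD of all compounds in the same screening run, cut at about 4.5% in these data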;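 further: 0% = IMP-1 with DMSO and 100% = DMSO wells lacking enzyme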
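assay system = purified recombinant IMP-1 metallo-beta-lactamase enzyme | schedule = 15 min preincubation plus 25 min reaction at 25 °C | signal = Epi-absorbance fluorescence, 480 nm excitation, 530 nm emission | read-out basis = percent inhibition from optical density relative to buffer-blank wells | controls = IMP-1 with DMSO as 0%, enzyme-free DMSO as 100%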
VIM-2 inh: inhibitors of Pseudomonas aeruginosa VIM-2 metallo-beta-lactamase. purified VIM-2, nitrocefin hydrolysis, epi-absorbance fluorescence. inhibition, % at 5.6 µM. 290,000 tested, 0.89% active;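 active means inhibition above the mean of all tested compounds plus 3 SD, cutoff set per screening run, cut at about 7.5% in these data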;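 further: red hydrolysis product quenches plate fluorescence so inhibitors raise well fluorescence; 0% = enzyme with DMSO and 100% = DMSO without enzyme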
CRFBP-R2 block: CRF-BP/CRF-R2 complex antagonism | HEK293 CRF-R2/CRF-BP, CRF-induced calcium fluorescence | inhibition, % at 11.8 µM | 350,000 tested, 0.59% active | AID 588475;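 active means inhibition of the ligand-induced calcium signal above about 50% at the single tested concentration, limit read from the data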
An asterisk follows results filed as active; nt = no result given.

SMILES	CRFBP-R2 agonist	zfTRPN1 agonist	TRPML3 agonist	IMP-1 inhibitor	VIM-2 inh	CRFBP-R2 block
COC(=O)N/N=C/c1ccc(-c2ccccc2Cl)o1	0.6	-0.6	-1.0	0.3	-1.0	17.3
Cc1n[nH]c(=S)n(/N=C/c2cccs2)c1=O	0.6	0.3	0.7	-3.6	-4.0	115.2*
CC(=O)c1cc(C#N)c(Oc2ccc(Cl)cc2Cl)nc1C	-5.8	-0.6	0.3	-1.0	-0.3	55.5*
C[C@H](CO)N1C[C@H](C)[C@@H](CN(C)S(=O)(=O)c2ccc(F)cc2)Oc2ccc(NC(=O)NC3CCCCC3)cc2C1=O	0.5	nt	nt	nt	nt	1.0
CC(C)Cc1ccc(C(C)C(=O)Nc2ccccc2O)cc1 (centres undefined)	77.4*	46.1*	22.2*	-1.4	-0.5	-29.3
CN(Cc1ccccc1)C(=O)c1[nH]cnc1C(=O)N[C@@H](Cc1ccccc1)C(=O)OC(C)(C)C	-2.2	nt	nt	-7.0	-5.1	-4.5
Cc1ccc(Nc2cc(C)nc3ccc(C)cc23)cc1	-0.2	nt	nt	2.6	10.0*	-0.5
CCn1c(CCNC(=O)c2ccccc2Cl)n[nH]c1=S	-0.2	-0.2	-0.4	-5.0	-0.3	82.0*
O=C(c1cnn2c(C(F)(F)F)cc(-c3cccs3)nc12)N1CCCC1	-1.4	-0.5	-0.2	-2.2	3.6	22.2
Brc1ccc([C@H]2CN3CCSC3=N2)cc1	-1.6	nt	nt	nt	nt	6.8
CC(=O)c1cc(C#N)c(Oc2ccccc2)nc1C	-6.4	-1.6	-0.5	-0.6	1.5	25.3
O=C(Nc1ccc(Cl)cc1)N1CCN(c2ccc3nnc(-c4ccc(F)cc4)n3n2)CC1	1.8	-0.1	0.8	-1.1	1.9	-3.5
COc1ccc(-n2cnnc2SCC(=O)Nc2ccccc2F)cc1	-1.3	nt	nt	-2.3	-3.5	2.1
Cc1nc(-c2cc(C#N)c(=O)[nH]c2C)cs1	0.7	0.3	0.1	-3.0	-2.4	-1.5
O=C1CCCc2cc3c(ccc4ccccc43)cc21	1.2	nt	nt	nt	nt	-0.8
NC(=O)CC(NC(=O)c1ccc(Cl)cc1)C(=O)NCCc1ccc(S(N)(=O)=O)cc1 (centres undefined)	0.5	nt	nt	-4.2	-2.9	9.5
CCCNC(=O)c1ccc(N2CCC3(CC2)CC(c2ccccc2)=NO3)c(NC(=O)Cc2ccc(F)cc2)c1	-1.5	nt	nt	9.9*	-1.4	-4.9
CC1(C2CC2)NC(=O)N(CC(=O)Nc2ccccc2F)C1=O (centres undefined)	3.4	nt	nt	nt	nt	54.5*
Cc1ccc(C(=O)NNC(=O)c2ccco2)cc1	-1.1	1.1	0.5	-2.4	-1.4	8.5
CC(=O)Nc1ccc2cc3ccc(NC(C)=O)cc3nc2c1	-0.4	-0.4	0.8	3.0	8.4*	11.3
O=C(c1cnc(Cl)c(Cl)c1)N1CCN(S(=O)(=O)c2ccc3ccccc3c2)CC1	1.1	nt	nt	nt	nt	4.7
COc1ccc(NC(=S)N2CCC(N(C)CCN3CCOCC3)CC2)cc1Cl	-7.6	2.3	0.8	-0.3	-3.1	51.6*
C=CCn1c(SCC(=O)N2CCCC2=O)nc2sc(CC)cc2c1=O	-1.9	nt	nt	nt	nt	-1.7
CCCCCCN1C=CC(=C/C=C(\C#N)C(=O)OCC)C=C1	246.9*	65.2*	55.2*	1.6	2.2	-261.3
CN(C)c1ccc(/C=C/c2cc[n+](C)cc2)cc1	32.6	4.8	2.6	-4.6	-2.3	-68.1
SMILES	CRFBP-R2 agonist	zfTRPN1 agonist	TRPML3 agonist	IMP-1 inhibitor	VIM-2 inh	CRFBP-R2 block
Fc1cccc(Cl)c1-c1nnc2ccc(C(F)(F)F)cn12	50.1*	1.3	-0.7	-2.7	-3.3	15.2
O=[N+]([O-])c1cc([N+](=O)[O-])c(Oc2c(Cl)cccc2Cl)cc1NN1CCCCC1	-0.5	nt	nt	4.8*	1.5	1.0
CC1CCC(N2CCNCC2)CC1 (centres undefined)	2.2	-0.6	0.9	0.9	0.5	-3.1
CC1(C)C(/C=C/C=C/C=C/C=C2\N(CCCCS(=O)(=O)O)c3ccc4ccccc4c3C2(C)C)=[N+](CCCCS(=O)(=O)[O-])c2ccc3ccccc3c21	2.2	nt	nt	nt	nt	68.6*
COC(C(=O)Nc1ccc(F)cc1)c1ccccc1 (centres undefined)	0.3	-0.6	-0.2	0.3	-0.1	91.1*
Cc1ncc(CO)c(/C=N/NC(=O)c2cc(O)c(O)c(O)c2)c1O	nt	-0.6	1.2	24.1*	-0.7	nt
COC(=O)C1(C)CCCC2(C)c3cc(OC)ccc3C(=O)C(Br)C12 (centres undefined)	-1.1	nt	nt	nt	nt	-30.8
N#C/C(=C(/O)c1ccc([N+](=O)[O-])o1)c1nc2ccccc2[nH]1	1.1	3.3	0.9	-1.8	-0.9	16.5
CCC/C(C#Cc1cc(OC)cc(OC)c1)=C1/c2ccccc2C(=O)N1c1ccccc1	1.4	nt	nt	nt	nt	6.7
Cc1ccc(S(=O)(=O)N(CC(=O)Nc2ccccc2C(=O)O)c2ccc(Cl)cc2)cc1	-0.2	-1.1	0.3	1.0	0.6	50.6*
Cc1c(Cl)cccc1N1C(=O)c2ccccc2C1=O	-1.0	-1.6	-0.9	-2.2	-2.1	50.7*
CCOC(=O)N1CCN(C2=C(NS(=O)(=O)c3ccccc3)C(=O)c3ccccc3C2=O)CC1	1.3	nt	nt	-2.5	9.4*	9.6
CCOC(=O)c1[nH]c2ccc(F)cc2c1NC(=O)c1ccccc1C(=O)O	0.9	nt	nt	2.7	9.8*	7.9
Cc1ccc2nc(C)c3c(c2c1)N(c1ccc(F)cc1)CC3	-0.1	-0.7	0.7	-1.1	10.9*	-5.3
Cc1nnc(SCC(=O)c2cc(C)n(C3CC3)c2C)s1	51.8*	0.7	4.0	1.4	0.7	-25.7
CN(C)S(=O)(=O)c1ccc(N2CCCC2)c(C(=O)NC2(C)CCS(=O)(=O)C2)c1 (centres undefined)	0.2	nt	nt	nt	nt	-3.7
O=C(NC1CCCCC1)c1ccc(NS(=O)(=O)c2cccc3cccnc23)cc1	-0.8	-0.6	-0.5	-2.8	-2.9	7.4
COc1ccc(S(=O)(=O)N2CCCCCC2)cc1C(=O)N(C)Cc1ccc(C(C)(C)C)cc1	2.4	nt	nt	-2.9	-1.9	78.5*
O=C(NC(=O)c1ccccc1O)c1ccc(C(F)(F)F)cc1	54.6*	5.9	1.8	-1.9	-0.3	52.0*
CCNc1nc(NCC)n2c(SCC(=O)NC34CC5CC(CC(C5)C3)C4)nnc2n1	-7.6	2.6	0.1	-0.8	-2.0	-27.2
Cc1ccc(N(Cc2ccc([N+](=O)[O-])cc2)C(=O)c2ccco2)cc1	-4.0	-2.9	-1.5	-1.8	-3.8	61.6*
CN(C(=O)c1ccc(Cl)cc1)C1CCS(=O)(=O)C1 (centres undefined)	-0.1	nt	nt	nt	nt	6.6
O=S(=O)(c1ccc(S(=O)(=O)N2CCCC2)cc1)N1CCCCC1	1.2	nt	nt	-0.6	1.8	-3.5
CC(C)CN1C(=O)C(=O)N(CC(=O)N2CCC(Cc3ccccc3)CC2)C1=O	-2.0	-1.2	2.7	0.3	1.0	2.3
COc1ccccc1N1C(=O)c2cccc3c(N(C)CCO)ccc(c23)C1=O	110.5*	nt	nt	-2.2	1.9	-104.4

Compound activity as filed in PubChem.
